In data set [1] the test system is Klebsiella pneumoniae. The experiment in a line: Minimum inhibitory concentration (MIC), tested against Klebsiella pneumoniae X68. The class given is functional.
A short description of data set [2]: Rate constant for hydrolysis at pH 9. The class given is ADME. The settings on record: buffer. The method in brief: (§1)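 Constant-pH hydrolysis (pH 9 or 11) was run on a pH-stat with NaOH addition, and loss of lactam (3.6×10^-4 to 1×10^-3 M) was followed by HPLC. Ionic strength was 0.5 with KCl. A pseudo-first-order rate constant was obtained from the disappearance time course.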

The test system of data set [3] is Streptococcus pyogenes. The experiment in a line: Minimum inhibitory concentration (MIC), tested against Streptococcus pyogenes C203. The class given is functional.
Data set [4] has as its system Providencia rettgeri. The experiment in a line: Minimum inhibitory concentration (MIC), tested against Providencia rettgeri C24. The class given is functional.
A short description of data set [5]: Rate constant for hydrolysis at pH 10. Format: ADME. The settings on record: buffer. A digest of the protocol:
(§2)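 Pseudo-first-order loss of parent lactam followed by HPLC at 35 °C. Lactam was 3.6×10^-4 to 1×10^-3 M in aqueous KCl at ionic strength 0.5, with pH held by NaOH on a pH-stat. Values were measured at pH 10 directly, or at pH 9 (×10) or pH 11 (÷10), taking k_obsd as proportional to [OH−].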

A short description of data set [6]: Rate constant for hydrolysis at pH 11. The class given is ADME. To be noted: buffer. The method in brief:
as §1

Data set [7] in a line: Pseudo-first-order Rate constant for hydrolysis at pH 10. The class given is ADME. The settings on record: buffer. A digest of the protocol: as §2

Usually MIC stands for the lowest concentration found to suppress growth. Read a low MIC as inhibition by little substance.

Molecules are shown by their SMILES. In brackets after ≈: the same amount, converted by molar mass. A value given as a limit tells only on which side of the number the result lay.

As for `CO/N=C(\C(=O)NC1CN2CC(S(C)(=O)=O)=C(C(=O)O)N2C1=O)c1csc(N)n1` (stereo unspecified), the MIC is 0.25 mg/L (≈ 0.562 µM) in data set [1], 0.25 mg/L (≈ 0.562 µM) in data set [3] and 0.06 mg/L (≈ 0.135 µM) in data set [4]. The compound also yielded a k in data set [2] of 14.8 h⁻¹.

Regarding `CO/N=C(\C(=O)NC1CN2CC(C(=O)OC)=C(C(=O)O)N2C1=O)c1csc(N)n1` (stereo unspecified), the MIC in data set [1] is 8 mg/L (≈ 18.9 µM); in data set [3], 4 mg/L (≈ 9.43 µM); in data set [4] it was 1 mg/L (≈ 2.36 µM). Moreover, in data set [2], the k was determined as 4.74 h⁻¹.

Turning to `CO/N=C(\C(=O)NC1CN2N(C1=O)C(C(=O)O)=C(C(=O)OC)C2(C)C)c1csc(N)n1` (stereo unspecified), the MIC was over 128 mg/L in data set [1], 64 mg/L (≈ 141 µM) in data set [3] and over 128 mg/L in data set [4]. Besides, the k in data set [5] stood at 0.769 h⁻¹.

For `CO/N=C(\C(=O)NC1CN2CC(C(=O)O)=C(C(=O)O)N2C1=O)c1csc(N)n1` (stereo unspecified), the minimal inhibitory concentration (MIC) was determined as 64 mg/L (≈ 156 µM) in data set [1], 8 mg/L (≈ 19.5 µM) in data set [3] and 8 mg/L (≈ 19.5 µM) in data set [4]. Also, the k in data set [5] worked out at 0.324 h⁻¹.

Turning to `CO/N=C(\C(=O)NC1CN2CC(c3ccccc3)=C(C(=O)O)N2C1=O)c1csc(N)n1` (stereo unspecified), the MIC in data set [1], in data set [3] and in data set [4] was over 128 mg/L throughout. The k in data set [5] turned out to be 0.146 h⁻¹.

Turning to `CO/N=C(\C(=O)NC1CN2N(C1=O)C(C(=O)O)=C(C(=O)O)C2(C)C)c1csc(N)n1` (stereo unspecified), the MIC in data set [1], in data set [3] and in data set [4] was over 128 mg/L throughout. The compound also gave a k in data set [6] of 0.0111 h⁻¹.

As for `CO/N=C(\C(=O)NC1CN2CC(C(=O)Nc3ccccc3)=C(C(=O)O)N2C1=O)c1csc(N)n1` (stereo unspecified), the values for the MIC in data set [1], in data set [3] and in data set [4] were 32 mg/L (≈ 65.9 µM), 1 mg/L (≈ 2.06 µM) and 8 mg/L (≈ 16.5 µM), respectively. Moreover, the k in data set [2] was 2.33 h⁻¹.

In the case of `CO/N=C(\C(=O)NC1CN2CC(c3cccs3)=C(C(=O)O)N2C1=O)c1csc(N)n1` (stereo unspecified), the minimal inhibitory concentration (MIC) in data set [1], in data set [3] and in data set [4] was over 128 mg/L in each case. This compound returned a k in data set [5] of 0.19 h⁻¹.

Take `CO/N=C(\C(=O)NC1CN2CC(C#N)=C(C(=O)O)N2C1=O)c1csc(N)n1` (stereo unspecified): the MIC amounted to 0.5 mg/L (≈ 1.28 µM) in data set [1], 0.5 mg/L (≈ 1.28 µM) in data set [3] and 0.25 mg/L (≈ 0.639 µM) in data set [4]. This compound came in with a k in data set [2] of 17.3 h⁻¹.

Take `CO/N=C(\C(=O)NC1CN2CC(C(C)=O)=C(C(=O)O)N2C1=O)c1csc(N)n1` (stereo unspecified): the MIC in data set [1] came out at 2 mg/L (≈ 4.9 µM); in data set [3], 0.5 mg/L (≈ 1.22 µM); in data set [4], 0.25 mg/L (≈ 0.612 µM). In data set [2], this compound gave a k of 7.24 h⁻¹.

Take `C[C@H]1[C@H](NC(=O)/C(=N\OC(C)(C)C(=O)O)c2csc(N)n2)C(=O)N1S(=O)(=O)O` [AZTREONAM]: in data set [7], the k stood at 0.4 h⁻¹.

Consider `N[C@@H](C(=O)N[C@@H]1C(=O)N2C(C(=O)O)=C(Cl)CS[C@H]12)c1ccccc1.O` [CEFACLOR], for which the k in data set [7] was 0.944 h⁻¹.

`CC(C)(O/N=C(\C(=O)N[C@@H]1C(=O)N2C(C(=O)[O-])=C(C[n+]3ccccc3)CS[C@H]12)c1csc(N)n1)C(=O)O` [CEFTAZIDIME]: in data set [7], the k came out at 1.3 h⁻¹.

`CC1=C(C(=O)O)N2C(=O)[C@@H](NC(=O)[C@H](N)c3ccccc3)[C@H]2SC1` [CEPHALEXIN ANHYDROUS] registered a k in data set [7] of 0.0685 h⁻¹.

`CC(=O)OCC1=C(C(=O)O)N2C(=O)[C@@H](NC(=O)Cc3cccs3)[C@H]2SC1` [CEPHALOTHIN] gave a k in data set [7] of 0.317 h⁻¹.

As for `CC1(C)S[C@@H]2[C@H](NC(=O)COc3ccccc3)C(=O)N2[C@H]1C(=O)O` [PENICILLIN V], the k in data set [7] came to 0.248 h⁻¹.

The values above are taken from ChEMBL document CHEMBL1124136, “The acylating potential of gamma-lactam antibacterials: base hydrolysis of bicyclic pyrazolidinones” (J Med Chem, 1988).
